High-throughput results (PubChem)
GPR7 antag: antagonists of human GPR7 (neuropeptides B/W receptor 1) | 290,000 compounds, 1.1% hits | inhibition, % at 4.4 µM | P48145 | AID 1861 | GPR7-expressing cells, fluorescence antagonist assay; in the data active = inhibition above about 16%, passing the limit was not always enough;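 also: cells stimulated with the agonist NPW; 0% = agonist with vehicle and 100% = vehicle without agonist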
OX1R antag-1: antagonists of human orexin 1 receptor (OX1R); O43613; OX1R-expressing cells, FRET antagonist read-out; inhibition, % at 6.6 µM; 330,000 compounds, 1.8% hits; AID 485270; in the data active = inhibition mostly above about 38%, no sharp cut-off; inactive = mostly below about 40%;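 also: 0% = agonist challenge alone and 100% = reference antagonist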
TAAR1 antagonist: human TAAR1 antagonism; CHO RD-HGA16 TAAR1, Fluo-8 calcium fluorescence, antagonist; 360,000 compounds, 1.5% hits; Q96RJ0; inhibition, % at 3 µM;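 active = inhibition above a per-plate cutoff, the mean inhibition of test compounds on that plate plus 3 SD, cut at about 49% in these data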;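 also: 0% = DMSO plus EC80 beta-PEA response and 100% = DMSO alone without agonist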
Target sequence (Q96RJ0 whole entry, looked up): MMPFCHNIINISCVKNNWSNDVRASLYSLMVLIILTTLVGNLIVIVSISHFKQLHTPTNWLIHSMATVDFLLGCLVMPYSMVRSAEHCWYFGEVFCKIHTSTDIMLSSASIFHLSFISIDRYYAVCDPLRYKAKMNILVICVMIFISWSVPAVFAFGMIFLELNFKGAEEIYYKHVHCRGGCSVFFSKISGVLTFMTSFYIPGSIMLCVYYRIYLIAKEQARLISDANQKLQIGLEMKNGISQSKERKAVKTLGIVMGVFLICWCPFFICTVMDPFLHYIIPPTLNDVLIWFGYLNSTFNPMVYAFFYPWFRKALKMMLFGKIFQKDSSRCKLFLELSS
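Test system: CHO RD-HGA16 cells bearing hTAAR1 | Reagent: β-PEA, EC80 | Compound dosing: 3 µM, single point | Schedule: Dye loading 75 min at 37 °C, then 30 min room temperature | Signal: Calcium fluorescence with Fluo-8 | Evaluation: Percent inhibition of PEA-evoked calcium signal, max/basal emission ratio | Control set: DMSO-only wells and EC80 β-PEA-stimulated wells | Repeats: Singlicate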
OX1R antag-2: antagonists of human orexin 1 receptor; CHO/OX1R cells, Fluo-8 calcium fluorescence, orexin A; AID 434989; O43613; inhibition, % at 5 µM; 330,000 compounds, 0.43% hits;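 active = inhibition above its plate's threshold, mean inhibition of all tested compounds on the plate plus 3 SD, cut at about 37% in these data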;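 also: 0% = orexin A challenge wells and 100% = SB-334867-A antagonist wells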
TAAR1 ag: agonists of human TAAR1 | 360,000 compounds, 0.99% hits | AID 624467 | activation, % at 3 µM | Q96RJ0 | CHO RD-HGA16 TAAR1, Fluo-8 calcium fluorescence; vehicle wells 0%, saturating PEA agonist 100%;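 active = activation above the mean activation of all test compounds in the run plus 3 SD, cut at about 38% in these data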
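Assay system – CHO-derived RD-HGA16 cells with stable Gα16 and human TAAR1 · Compound dosing – one-point dosing at 3 µM (nominal) · Incubation – 17-24 h seeding, 75 min 37 °C dye, 30 min RT · Measured by – kinetic Fluo-8 calcium fluorescence · Control set – DMSO vehicle as 0%, PEA at EC100 as 100% · Repeats – single well for each compound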
CHO parental Ca: counter-screen: ATP calcium response change in parental CHO cells | parental CHO-K1, ATP-induced calcium, Fluo-8 fluorescence | inhibition, % at 5.6 µM | 330,000 compounds, 0.63% hits;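 active = inhibition above that plate's mean sample inhibition plus 3 SD, cut at about 26% in these data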;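 also: 0% = ATP-challenged DMSO wells and 100% = DMSO wells without ATP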
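Material: parental CHO cells / Compound: single nominal dose of 5.6 µM per compound / Signal: Fluo-8 fluorescence / Replicates: singlicate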
GPR7 antag cf: confirmation of human GPR7 antagonists; shares compounds with GPR7 antag; GPR7-expressing cells, calcium fluorescence antagonist mode; inhibition, % at 4.4 µM; 2,400 compounds, 52% hits; AID 1952; in the data active = inhibition above about 24%;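 also: stimulated with the GPR7 agonist NPW; 0% = agonist plus vehicle and 100% = vehicle alone without agonist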
MCHR1 antagonist: antagonizes human MCHR1, a GPR7 antagonist counter-screen; shares compounds with GPR7 antag; MCHR1-expressing cells, fluorescence antagonist assay; inhibition, % at 4.4 µM; 2,400 compounds, 62% hits; in the data active = inhibition above about 22%;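 also: 0% = vehicle with agonist and 100% = vehicle without agonist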
Numbers without * were called inactive; · = not tested or not shown. An excerpt weighted towards active compounds, which were near 4.5% of everything screened.

SMILES	GPR7 antag	OX1R antag-1	TAAR1 antagonist	OX1R antag-2	TAAR1 ag	CHO parental Ca	GPR7 antag cf	MCHR1 antagonist
CCCCCCSc1ccc(-c2nc3ccc(C)cn3c2NCc2ccccc2)cc1OC	·	32	3	-55	-1	-23	·	·
CCC(C)NCCOCCOc1ccc(Cl)c2ccccc12 (stereo unspecified)	71*	9	19	0	25	-1	50*	53*
COc1ccc(OCC(O)Cn2c(=N)n(Cc3ccccc3)c3ccccc32)cc1 (stereo unspecified)	38*	8	-25	-7	12	-12	31*	57*
O=C(c1cc(COc2ccc(F)c(F)c2)on1)N1CCN(C2CCCCC2)C(=O)C1	27*	14	26	8	15	19	11	4
O=C(Cc1cccs1)N=Nc1c(O)[nH]c2ccccc12	4	17	-12	-14	6	-10	·	·
Cc1ccccc1CN(c1ccc(C(=O)N2CCc3ccccc3C2)cc1)S(C)(=O)=O	28*	20	51*	-21	23	-9	52*	58*
CC(C)CNS(=O)(=O)c1ccc(CCC(=O)N2CCN(c3ccc(F)cc3)CC2)cc1	30*	31	8	-9	7	-14	7	42*
CS(=O)(=O)Nc1ccc2c(c1)[C@H]1C[C@H](CC(=O)NCc3cccc(F)c3)O[C@@H](CO)[C@H]1O2	·	·	0	·	0	·	·	·
Nc1c(C(=O)c2ccccc2)sc(Nc2ccccc2)c1S(=O)(=O)c1ccccc1	22*	26	-22	-19	9	-9	-27	-23
CC(C)Nc1nnc(SCc2cc(=O)n3ccsc3n2)s1	25*	23	-2	-18	-1	-2	-4	-12
Cc1cc(Cl)cc(C)c1OCCOCCNCc1ccccc1	27*	-5	-1	-26	15	-7	35*	28*
CCCCCC1CC(CC(=O)Nc2ccc([N+](=O)[O-])cc2)OC1=O (stereo unspecified)	25*	8	-26	-23	3	-9	9	42*
COc1ccc(C)cc1N(C(=O)c1ccco1)C(C(=O)NC1CCCC1)c1cc(OC)c(OC)c(OC)c1 (stereo unspecified)	43*	29	-14	-18	1	-14	38*	24*
CCOC(=O)C1=C(C(=O)OCC)C2N(Cc3ccc(C#N)cc3)c3ccccc3[C@@]23C[C@@H](C(=O)OC)N(S(=O)(=O)c2cccs2)C3=N1 (stereo partly specified)	·	·	-13	·	1	·	·	·
COc1cccc(CNC(=O)c2nnn(CC(=O)Nc3ccc(Br)cc3)c2N)c1	11	-2	8	1	5	15	·	·
O=C(Cc1ccc(-n2cccc2)cc1)N1CCN(c2ccccc2F)CC1	27*	12	0	-20	1	-23	5	8
CCOC(=O)C1=NN(C(=O)COc2ccccc2)C(O)(c2ccc(Cl)cc2)C1 (stereo unspecified)	0	1	3	-35	4	-34	·	·
O=c1[nH]c(=S)[nH]c2c1CN(Cc1ccc(F)cc1)CC2	30*	4	-8	-8	2	-7	-5	-5
COc1c(Cl)cc(Cl)cc1C(=O)Nc1ccc(NC(=O)c2cccs2)cc1	-8	19	69*	-1	16	-15	·	·
Cc1cccc(C)c1NC(=O)CN(C)C(=O)CN1C(=O)NC(C)(C)C1=O	·	7	-15	-7	8	-5	·	·
Cc1cccc2cc(CNCC3CCCO3)c(Cl)nc12 (stereo unspecified)	22*	18	-10	-19	0	-19	-3	7
O=C(Cc1cccc(C(F)(F)F)c1)N1CCCC1	-6	21	1	-24	-2	0	·	·
O=C(NCCCN1CCN(Cc2ccccc2)CC1)C1CCN(S(=O)(=O)N2CCC3(CC2)OCCO3)CC1	-3	28	-2	-6	0	-5	·	·
CCC(C)NCCOCCOc1ccc(Cl)c(C)c1C (stereo unspecified)	21*	7	14	-19	9	-12	24*	25*
